Measurements: PubChem BioAssay
Active and inactive are the calls of the source.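 The calls were made as follows, unless noted: active = viability at or under a set limit in both replicates, limit being median viability minus 3 SD (cut at about 48% in these data, passing the limit was not always enough); inconclusive = at or under the limit in just one replicate; inactive = at or above the limit in both replicates.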

Tests used:
[1] = reduced viability of SK-BR-3 breast cancer cells – cell-based, 24 h, human, pilot screen (AID 572;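 active = viability at or below 10% of carrier control in both of two separate runs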;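 also: compound exposure lasted between 18 and 24 h rather than exactly 24 h; 100% = carrier-treated control wells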); settings: SK-BR-3 viability, CellTiter-Glo luminescence, at 10 µM, stronger effect = lower value
[2] = HUVEC growth inhibition – cell-based, human, primary screen (AID 575;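 active = viability at or below 30% in both replicate assays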;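 also: 100% = median of untreated cell wells with 0.1% DMSO on each plate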); settings: HUVEC proliferation, CellTiter-Glo luminescence, 72 h; at 10 µM; stronger effect = lower value
Procedure, shortened: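 Material: primary human umbilical vein endothelial cells / Schedule: 72 h exposure, 37 °C, 5% CO2, 30 min RT equilibration / Signal: ATP-based CellTiter-Glo luminescent read / Read-out basis: percent of median DMSO-control luminescence / Control set: 32 DMSO-only cell-control wells (high), 32 MePR drug-control wells (low) per plate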

[3] = H69AR cell proliferation blockers – human, duplicate replicates, primary screen (AID 580); settings: H69AR lung tumor cells viability, ATP luminescence, 72 h; at 10 µM; stronger effect = lower value;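 also: 100% = mean luminescence of untreated wells and 0% = no signal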
[4] = MRP1 drug-resistance reversers in H69AR cells – cell-based, doxorubicin co-treatment, pilot screen (AID 601;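 active = viability loss from added drug above about 55%, and viability with drug at most 40%, in both replicates, limit read from the data, passing the limit was not always enough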); settings: CellTiter-Glo, 72 h, at 10 µM; for differential viability (reversal): stronger effect = higher value
[5] = yeast transport mutant growth inhibition pilot in 384-well plates, post-Golgi transport modulator project (AID 636; in the data active = inhibition above about 31%); settings: absorbance 615 nm, about 18 h, stronger effect = higher value
[6] = growth suppression of yeast trafficking mutant, preliminary HTS, modulators of trafficking downstream of Golgi apparatus project, 1536-format plate, OD 615 nm (AID 637; in the data active = inhibition above about 30%); settings: yeast transport mutant growth, absorbance 615 nm, 18 h; stronger effect = higher value
[7] = H69AR cells + 2 uM doxorubicin, measured here: viability with 2 uM doxorubicin, stronger effect = lower value
[8] = H69AR cells, compound alone cytotoxicity

For `O=C1OC(c2ccc(O)cc2)(c2ccc(O)cc2)c2ccccc21`, which viability [1] is on record?
The viability was 83% (inactive).

And the viability [2]?
Its viability is 48.8% (inactive).

What about the viability [3] of the same molecule?
Its viability is 102% (inactive).

What about the differential viability (reversal) ([4]; H69AR cells + 2 uM doxorubicin) of the same molecule?
The differential viability (reversal) was 4.57% (inactive).

And the viability [4, 7]?
Its viability is 97.7%.

And the viability [4, 8]?
The viability was 102%.

What about the inhibition [5] of the same molecule?
Its inhibition is -2.73% (inactive).

What about the inhibition [6] of the same molecule?
Its inhibition is 8.67% (inactive).

Which results are given for `C[C@H](CS)C(=O)N1CCC[C@H]1C(=O)O`?
viability [1]: 93% (inactive); viability [2]: 92.7% (inactive); viability [3]: 99.8% (inactive); differential viability (reversal) ([4]; H69AR cells + 2 uM doxorubicin): 8.21% (inactive); viability [4, 7]: 91.6%; viability [4, 8]: 99.8%; inhibition [5]: -2.47% (inactive); inhibition [6]: 2.83% (inactive)

With `C[C@@H]1CCC[C@H](C)N1NC(=O)c1ccc(Cl)c(S(N)(=O)=O)c1` as the molecule, how does the viability [1] read?
The viability was 100% (inactive).

What about the viability [2] of the same molecule?
Its viability is 88.5% (inactive).

And the viability [3]?
The viability was 99.7% (inactive).

What about the differential viability (reversal) ([4]; H69AR cells + 2 uM doxorubicin) of the same molecule?
Its differential viability (reversal) is 7.9% (inactive).

What about the viability [4, 7] of the same molecule?
The viability was 91.8%.

What about the viability [4, 8] of the same molecule?
Its viability is 99.7%.

What about the inhibition [5] of the same molecule?
Its inhibition is 0.39% (inactive).

And the inhibition [6]?
Its inhibition is -6.5% (inactive).

What does the source list for `CN(C)C(=O)Oc1ccc[n+](C)c1`?
viability [1]: 92% (inactive); viability [2]: 102% (inactive); viability [3]: 87% (inactive); differential viability (reversal) ([4]; H69AR cells + 2 uM doxorubicin): 5.36% (inactive); viability [4, 7]: 81.6%; viability [4, 8]: 87%; inhibition [5]: -1.17% (inactive); inhibition [6]: -2.33% (inactive)

For `Cc1ccc2c(c1)CCCN2C(=O)c1ccc2c(c1)OCO2`, which viability [1] is on record?
The viability was 48% (inactive).

What about the viability [2] of the same molecule?
Its viability is 108% (inactive).

What about the viability [3] of the same molecule?
The viability was 101% (inactive).

And the differential viability (reversal) ([4]; H69AR cells + 2 uM doxorubicin)?
The differential viability (reversal) was -8.85% (inactive).

And the viability [4, 7]?
The viability was 110%.

And the viability [4, 8]?
The viability was 101%.

What about the inhibition [5] of the same molecule?
Its inhibition is -8.63% (inactive).

What about the inhibition [6] of the same molecule?
The inhibition was -6.18% (inactive).

With `CCN(CC)CCOC(=O)C1(C2CCCCC2)CCCCC1` as the molecule, how does the viability [1] read?
Its viability is 114% (inactive).

What about the viability [2] of the same molecule?
The viability was 72.7% (inactive).

And the viability [3]?
Its viability is 86.3% (inactive).

And the differential viability (reversal) ([4]; H69AR cells + 2 uM doxorubicin)?
The differential viability (reversal) was 3.1% (inactive).

What about the viability [4, 7] of the same molecule?
Its viability is 83.2%.

What about the viability [4, 8] of the same molecule?
The viability was 86.3%.

And the inhibition [5]?
The inhibition was -2.6% (inactive).

What about the inhibition [6] of the same molecule?
The inhibition was -3.33% (inactive).

With `Cc1cc(C)nc(SCCS(=O)Cc2ccc(Cl)cc2)n1` (stereo unspecified) as the molecule, how does the viability [1] read?
Its viability is 102% (inactive).

And the viability [2]?
Its viability is 99.4% (inactive).

And the viability [3]?
Its viability is 96.2% (inactive).

What about the differential viability (reversal) ([4]; H69AR cells + 2 uM doxorubicin) of the same molecule?
The differential viability (reversal) was 4.69% (inactive).

What about the viability [4, 7] of the same molecule?
Its viability is 91.5%.

What about the viability [4, 8] of the same molecule?
Its viability is 96.2%.

What about the inhibition [5] of the same molecule?
The inhibition was -2.34% (inactive).

And the inhibition [6]?
Its inhibition is -3.11% (inactive).

What does the source list for `CCN(CC)C(=O)C1=C(C)Nc2nnnn2C1c1cccnc1` (stereo unspecified)?
viability [1]: 94% (inactive); viability [2]: 109% (inactive); viability [3]: 93.8% (inactive); differential viability (reversal) ([4]; H69AR cells + 2 uM doxorubicin): 4.5% (inactive); viability [4, 7]: 89.3%; viability [4, 8]: 93.8%; inhibition [5]: 0.52% (inactive); inhibition [6]: 3.11% (inactive)

What does the source list for `CN(C)CCN(Cc1ccccc1)c1ccccn1`?
viability [1]: 100% (inactive); viability [2]: 89.1% (inactive); viability [3]: 101% (inactive); differential viability (reversal) ([4]; H69AR cells + 2 uM doxorubicin): 8.55% (inactive); viability [4, 7]: 92.7%; viability [4, 8]: 101%; inhibition [5]: 3.38% (inactive); inhibition [6]: -0.67% (inactive)

For `CCOC(=O)c1c(NC(=O)Cn2c(=O)oc3ccccc32)oc(C)c1C(C)=O`, which viability [1] is on record?
Its viability is 81% (inactive).

And the viability [2]?
Its viability is 99.3% (inactive).

And the viability [3]?
The viability was 101% (inactive).

What about the differential viability (reversal) ([4]; H69AR cells + 2 uM doxorubicin) of the same molecule?
The differential viability (reversal) was 5.86% (inactive).

What about the viability [4, 7] of the same molecule?
The viability was 95.1%.

What about the viability [4, 8] of the same molecule?
The viability was 101%.

What about the inhibition [5] of the same molecule?
Its inhibition is -1.23% (inactive).

What about the inhibition [6] of the same molecule?
The inhibition was -4.52% (inactive).

For `CCc1cccc2c3c([nH]c12)C(CC)(CC(=O)O)OCC3` (stereo unspecified), which viability [1] is on record?
The viability was 113% (inactive).

And the viability [2]?
Its viability is 72% (inactive).

And the viability [3]?
Its viability is 100% (inactive).

And the differential viability (reversal) ([4]; H69AR cells + 2 uM doxorubicin)?
The differential viability (reversal) was 1.21% (inactive).

What about the viability [4, 7] of the same molecule?
Its viability is 99.1%.

What about the viability [4, 8] of the same molecule?
The viability was 100%.

And the inhibition [5]?
The inhibition was 1.56% (inactive).

What about the inhibition [6] of the same molecule?
Its inhibition is 0.67% (inactive).

With `NC(CO)C(=O)NNCc1ccc(O)c(O)c1O` (stereo unspecified) as the molecule, how does the viability [1] read?
The viability was 97% (inactive).

What about the viability [2] of the same molecule?
The viability was 82.9% (inactive).

And the viability [3]?
The viability was 98.7% (inactive).

What about the differential viability (reversal) ([4]; H69AR cells + 2 uM doxorubicin) of the same molecule?
Its differential viability (reversal) is 8.12% (inactive).

And the viability [4, 7]?
Its viability is 90.5%.

And the viability [4, 8]?
The viability was 98.7%.

And the inhibition [5]?
The inhibition was -3.51% (inactive).

And the inhibition [6]?
The inhibition was -2.67% (inactive).
